{"source": "paper PMC6388690", "about": "(Journal of medicinal chemistry, 2018)", "key": {"[1]": {"assay": "Reactivity with GSH monitored by 1H NMR", "conditions": "37°C, 1.5–2 equiv GSH, pH 7.4, compared to oridonin"}, "[2]": {"conditions": "microsomes"}, "[3]": {"test_system": "MCF-7 and MDA-MB-231 cells", "assay": "MTT growth inhibition screen in two breast cancer cell lines", "format": "cell-based, human", "conditions": "MCF-7 and MDA-MB-231, MTT", "summary_of_the_method": "(§1)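 MTT proliferation assay: cells seeded at 1 × 10^4 per well and treated with DMSO or test compound at 0.1, 0.33, 1.0, 3.3 and 10 μM for 72 h. MTT reagent added, then OD 560 nm read after 1 h at 37°C. Quadruplicate wells per concentration.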"}, "MDA-MB-231 cells [4]": {"test_system": "MDA-MB-231 cells", "assay": "MTT cell proliferation assay", "format": "cell-based, human", "summary_of_the_method": "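MDA-MB-231 cells seeded at 1 × 10^4 per well, then exposed to DMSO vehicle or test compound at 0.1, 0.33, 1.0, 3.3 and 10 μM for 72 h. Proliferation read by MTT reagent, with OD at 560 nm after 1 h at 37°C. Quadruplicate wells per concentration. Mean ± SD of at least three independent experiments; one-way ANOVA across groups.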"}, "MCF-7 cells [5]": {"test_system": "MCF-7 cells", "assay": "MTT cell proliferation assay", "format": "cell-based, human", "summary_of_the_method": "as §1"}, "SK-BR3 cells [6]": {"test_system": "SK-BR3 cells", "assay": "MTT cell proliferation assay", "format": "cell-based, human", "summary_of_the_method": "as §1"}, "MDA-MB-468 cells [7]": {"test_system": "MDA-MB-468 cells", "assay": "MTT cell proliferation assay", "format": "cell-based, human", "summary_of_the_method": "as §1"}, "MDA-MB-231 cells [8]": {"test_system": "MDA-MB-231 cells", "assay": "Colony-formation assay", "format": "cell-based, human", "conditions": "MDA-MB-231, low micromolar concentrations, 2 weeks"}, "SK-BR3 cells [9]": {"test_system": "SK-BR3 cells", "assay": "Colony-formation assay", "format": "cell-based, human", "conditions": "SK-BR3, low micromolar concentrations, 2 weeks"}, "MDA-MB-468 cells [10]": {"test_system": "MDA-MB-468 cells", "assay": "Colony-formation assay", "format": "cell-based, human", "conditions": "MDA-MB-468, low micromolar concentrations, 2 weeks"}, "MCF-7 cells [11]": {"test_system": "MCF-7 cells", "assay": "Colony-formation assay", "format": "cell-based, human", "conditions": "MCF-7, low micromolar concentrations, 2 weeks"}, "MDA-MB-231 cells [12]": {"test_system": "MDA-MB-231 cells", "assay": "Cellular apoptosis assay", "format": "cell-based, human", "conditions": "48 h", "summary_of_the_method": "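MDA-MB-231 cells, 2.5 × 10^5 per well, exposed to DMSO vehicle or test compound (1, 5, 10, 15 or 20 μM) for 48 h. Adherent and floating cells pooled and washed in PBS, then resuspended in PBS with 1% BSA plus Annexin V and dead-cell reagent for 20 min at room temperature. Read immediately on a cell analyzer; mean ± SD, ≥3 independent experiments.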"}, "NF-κB (p65)": {"test_system": "NF-κB (p65)", "assay": "Western-blot analysis of apoptosis biomarkers", "format": "cell-based, human", "conditions": "MDA-MB-231, 48 h, dose-dependent", "summary_of_the_method": "(§2)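 MDA-MB-231 cells given DMSO or test compound at several concentrations for 48 h, then lysed. Protein measured by Bradford (BSA standard); 40 μg resolved by SDS-PAGE and transferred to NC membrane. Blocked in 5% nonfat milk, then primaries overnight: Bcl-2 1:200, cleaved PARP 1:500, NF-κB 1:1000, Bax 1:1000, β-actin 1:2000. Secondary antibody applied; bands detected by ECL.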"}, "cleaved PARP": {"test_system": "cleaved PARP", "assay": "Western-blot analysis of apoptosis biomarkers", "format": "cell-based, human", "conditions": "MDA-MB-231, 48 h, dose-dependent", "summary_of_the_method": "as §2"}, "Bcl-2 to Bax ratio": {"test_system": "Bcl-2 to Bax ratio", "assay": "Western-blot analysis of apoptosis biomarkers", "format": "cell-based, human", "conditions": "MDA-MB-231, 48 h", "summary_of_the_method": "as §2"}, "MCF-10A cells": {"test_system": "MCF-10A cells", "assay": "Growth inhibition on normal mammary epithelial cells", "format": "cell-based, human", "conditions": "48 h", "summary_of_the_method": "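Normal mammary epithelial MCF-10A cells treated for 48 h with varying concentrations of test compound or the parent natural product. Mean ± SD of three independent experiments. Student t-test against the parent natural product at the same concentration.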"}, "[13]": {"test_system": "MDA-MB-231 xenograft tumors", "assay": "MDA-MB-231 orthotopic xenograft tumor growth in nude mice", "format": "in vivo", "conditions": "intraperitoneal; for inhibitory effect on tumor growth compared to vehicle: daily", "summary_of_the_method": "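Female nude mice aged 6–8 weeks, kept in a barrier unit on a 12 h light–dark cycle. Freshly harvested MDA-MB-231 cells (1.0 × 106 in 100 μL PBS) injected into the no. 3 mammary fat pad, then mice randomized into 4 groups. Once tumours reached 80–100 mm3, daily ip test compound (10 or 15 mg/kg), parent natural product or vehicle, all dissolved in DMSO. Tumour volume (V = 0.5 × L × W2) and body weight measured daily; mean ± SEM.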"}, "[14]": {"conditions": "2 equiv of GSH at pH 7.4; cited from earlier work"}, "[15]": {"conditions": "relatively long time (hours); cited from earlier work"}, "t(8;21) leukemia": {"test_system": "t(8;21) leukemia", "conditions": "7.5 and 15 mg/kg; cited from earlier work"}}, "note": "Where a name gives a salt, the structure may show the parent alone.", "data": [{"smiles": "C=C1C(=O)[C@]23[C@H](OC(=O)[C@H](C)N)[C@H]1CC[C@H]2[C@@]12CO[C@@]3(O)[C@@H](O)[C@@H]1C(C)(C)CC[C@@H]2O.O=C(O)C(F)(F)F", "note": "[Compound 14]", "values": [{"measurement": "Reactivity / stability of covalent warhead toward GSH (in words)", "setting": "[1]", "result": "may enhance the enone’s reactivity"}]}, {"smiles": "C=C1C(=O)[C@@]23[C@@H]4OC(C)(C)O[C@@]25OC[C@@]2([C@H]([C@@H]5O)C(C)(C)CC[C@@H]2O)[C@@H]3CC[C@@H]14", "note": "[Compound 20]", "values": [{"measurement": "Reactivity / stability of covalent warhead toward GSH (in words)", "setting": "[1]", "result": "slightly weakens the reactivity of the enone"}]}, {"smiles": "CC1(C)O[C@@H]2[C@H]3CC[C@H]4[C@@]56CO[C@@](O1)([C@@H](O)[C@@H]5C(C)(C)CC[C@@H]6O)[C@@]24C(=O)C31CN1", "note": "(stereo partly drawn) [Compound 25, (2R,3′S,3a′R,3a1′R,6a′R,7′S,11′S,11a′S)-7′,11′-Dihydroxy-5′,5′,8′,8′-tetramethyldecahydro-2′H-spiro[aziridine-2,15′-[6a,11a]-(epoxymethano)[3,3a1]ethanophenanthro[1,10-de][1,3]dioxin]-14’-one]", "values": [{"measurement": "microsomal stability compared to oridonin", "setting": "[2]", "result": "higher microsomal and plasma stability"}]}, {"smiles": "C=CCNc1nc2c(s1)CC(C)(C)[C@H]1[C@H](O)[C@]3(O)OC[C@@]21[C@@H]1CC[C@@H]2[C@@H](O)[C@@]13C(=O)C21CN1C(=O)OCC1c2ccccc2-c2ccccc21", "note": "(stereo partly drawn) [Compound 42]", "values": [{"measurement": "antiproliferative activity (in words)", "setting": "[3]", "result": "moderate activities"}]}, {"smiles": "C=CCNc1nc2c(s1)CC(C)(C)[C@H]1[C@H](O)[C@]3(O)OC[C@@]21[C@@H]1CC[C@@H]2[C@@H](O)[C@@]13C(=O)C21CN1", "note": "(stereo partly drawn) [Compound 43]", "values": [{"measurement": "antiproliferative activity (in words)", "setting": "[3]", "result": "moderate activities"}]}, {"smiles": "C=CC(=O)N1CC12C(=O)[C@@]13[C@@H]4OC(C)(C)O[C@@]15OC[C@@]1([C@H]([C@@H]5O)C(C)(C)CC[C@@H]1O)[C@@H]3CC[C@H]42", "note": "(stereo partly drawn) [Compound 44]", "values": [{"measurement": "suppression of proliferation (dose-dependent)", "setting": "MDA-MB-231 cells [4]", "result": "suppressed the proliferation"}, {"measurement": "suppression of proliferation (dose-dependent)", "setting": "MCF-7 cells [5]", "result": "suppressed the proliferation"}, {"measurement": "suppression of proliferation (dose-dependent)", "setting": "SK-BR3 cells [6]", "result": "suppressed the proliferation"}, {"measurement": "suppression of proliferation (dose-dependent)", "setting": "MDA-MB-468 cells [7]", "result": "suppressed the proliferation"}, {"measurement": "inhibition of colony formation", "setting": "MDA-MB-231 cells [8]", "result": "significantly inhibit the colony formation"}, {"measurement": "inhibition of colony formation", "setting": "SK-BR3 cells [9]", "result": "significantly inhibit the colony formation"}, {"measurement": "inhibition of colony formation", "setting": "MDA-MB-468 cells [10]", "result": "significantly inhibit the colony formation"}, {"measurement": "inhibition of colony formation", "setting": "MCF-7 cells [11]", "result": "significantly inhibit the colony formation"}, {"measurement": "apoptotic cells (early and late apoptosis together)", "setting": "MDA-MB-231 cells [12]; 10 μM", "result": 18.2, "unit": "%"}, {"measurement": "apoptotic cells (early and late apoptosis together)", "setting": "MDA-MB-231 cells [12]; 15 μM", "result": 26.8, "unit": "%"}, {"measurement": "apoptotic cells (early and late apoptosis together)", "setting": "MDA-MB-231 cells [12]; 20 μM", "result": 47.6, "unit": "%"}, {"measurement": "NF-κB (p65) protein expression", "setting": "NF-κB (p65)", "result": "down-regulation"}, {"measurement": "cleaved PARP expression", "setting": "cleaved PARP", "result": "up-regulation"}, {"measurement": "ratio of Bcl-2 to Bax", "setting": "Bcl-2 to Bax ratio", "result": "reduced"}, {"measurement": "growth-inhibitory activity against MCF-10A in comparison to oridonin", "setting": "MCF-10A cells; 0–10 μM", "result": "comparable"}, {"measurement": "growth-inhibitory activity against MCF-10A in comparison to oridonin", "setting": "MCF-10A cells; 15~100 μM", "result": "significantly lower"}, {"measurement": "antitumor efficacy, 44 versus oridonin", "setting": "[13]; 10 mg/kg", "result": "comparable efficacy"}, {"measurement": "inhibitory effect on tumor growth compared to vehicle", "setting": "[13]; 10 mg/kg", "result": "significant inhibitory effect"}, {"measurement": "inhibitory effect on tumor growth compared to vehicle", "setting": "[13]; 15 mg/kg", "result": "significant inhibitory effect"}, {"measurement": "inhibitory effect on tumor growth compared to the oridonin group", "setting": "[13]; 15 mg/kg, one-way ANOVA p = 0.0023", "result": "better inhibitory effect"}]}, {"smiles": "CCC(=O)N1CC12C(=O)[C@@]13[C@@H]4OC(C)(C)O[C@@]15OC[C@@]1([C@H]([C@@H]5O)C(C)(C)CC[C@@H]1O)[C@@H]3CC[C@H]42", "note": "(stereo partly drawn) [Compound 45]", "values": [{"measurement": "antiproliferative activity (in words)", "setting": "[3]", "result": "complete loss of activity"}]}, {"smiles": "COC(=O)/C=C/C(=O)OC", "note": "[dimethyl fumarate]", "values": [{"measurement": "half-life with GSH", "setting": "[14]", "result": "50 to 60", "unit": "min"}]}, {"smiles": "C=C1C(=O)[C@]23[C@H](O)[C@H]1CC[C@H]2[C@@]12CO[C@]3(O)[C@@H](O)[C@@H]1C(C)(C)CC[C@@H]2O", "note": "[oridonin]", "values": [{"measurement": "antitumor efficacy, 44 versus oridonin", "setting": "[13]; 10 mg/kg", "result": "comparable efficacy"}, {"measurement": "stability in strong acidic or basic media", "setting": "[15]", "result": "not stable"}, {"measurement": "inhibition of tumor growth", "setting": "t(8;21) leukemia", "result": "Inhibition of tumor growth in t(8;21) leukemia murine model (7.5 and 15 mg/kg)"}]}]}
